This is an account of results in ChEMBL document CHEMBL1149106, “Design, synthesis, and evaluation of aza-peptide epoxides as selective and potent inhibitors of caspases-1, -3, -6, and -8” (J Med Chem, 2004).

Calls of active or inactive are those of the source. The rule behind the calls is not given here.

One experiment deals with T1, Caspase-6 (Homo sapiens) (UniProt P55212).
T1 sequence (whole entry): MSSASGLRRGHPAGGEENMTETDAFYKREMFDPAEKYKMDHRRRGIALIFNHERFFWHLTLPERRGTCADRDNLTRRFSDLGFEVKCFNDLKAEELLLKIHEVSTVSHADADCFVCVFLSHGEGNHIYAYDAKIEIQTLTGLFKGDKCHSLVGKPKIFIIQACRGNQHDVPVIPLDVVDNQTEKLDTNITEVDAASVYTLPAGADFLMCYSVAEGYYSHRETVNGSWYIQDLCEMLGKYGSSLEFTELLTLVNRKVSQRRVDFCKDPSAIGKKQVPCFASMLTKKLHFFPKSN
Nature of the experiment: Second-order inhibition rate of caspase-6 was determined by progress curve method. Summed up: (§1)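 Caspases-3, -6 and -8 were assayed in 50 mM HEPES, 100 mM NaCl, 0.1% (w/v) CHAPS, 10% (w/v) sucrose and 10 mM DTT, pH 7.4. Substrate: Cbz-DEVD-AFC or Cbz-DEVD-AMC.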

For another experiment, the target named is Caspase-8 (Homo sapiens) (UniProt Q14790). Kind of experiment: Second-order inhibition rate of caspase-8 was determined by progress curve method. Summed up: as §1
The next experiment addresses T2, Caspase-1 (Homo sapiens) (UniProt P29466).
T2 sequence (whole entry): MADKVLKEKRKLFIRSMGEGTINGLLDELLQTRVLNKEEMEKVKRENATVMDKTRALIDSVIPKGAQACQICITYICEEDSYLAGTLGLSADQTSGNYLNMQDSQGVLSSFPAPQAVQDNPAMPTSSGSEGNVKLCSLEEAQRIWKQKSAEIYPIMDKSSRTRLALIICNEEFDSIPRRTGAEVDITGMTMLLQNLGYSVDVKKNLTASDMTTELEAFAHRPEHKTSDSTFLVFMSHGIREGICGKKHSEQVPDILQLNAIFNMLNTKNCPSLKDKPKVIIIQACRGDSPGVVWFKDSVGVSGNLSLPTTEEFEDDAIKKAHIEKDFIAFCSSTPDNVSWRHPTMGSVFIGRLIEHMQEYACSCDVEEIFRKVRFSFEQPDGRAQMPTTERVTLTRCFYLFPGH
Kind of experiment: Second-order inhibition rate of caspase-1 was determined by progress curve method. In short, it runs like this: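 Caspase-1 assay buffer: 100 mM HEPES, 0.5 mM EDTA, 20% (v/v) glycerol, 5 mM DTT, pH 7.5. Substrate: Ac-YVAD-AMC.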

A further experiment addresses T3, Caspase-3 (Homo sapiens) (UniProt P42574).
T3 sequence (whole entry): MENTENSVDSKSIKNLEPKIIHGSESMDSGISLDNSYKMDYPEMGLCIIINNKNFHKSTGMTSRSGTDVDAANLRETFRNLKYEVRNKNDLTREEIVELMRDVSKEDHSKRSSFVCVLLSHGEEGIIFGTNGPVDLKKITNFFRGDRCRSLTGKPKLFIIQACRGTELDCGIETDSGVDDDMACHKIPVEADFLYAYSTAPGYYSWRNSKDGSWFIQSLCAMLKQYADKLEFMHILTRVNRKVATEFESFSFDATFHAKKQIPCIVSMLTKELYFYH
Nature of the experiment: Second-order inhibition rate of caspase-3 was determined by progress curve method. Summed up:
as §1

Experiment [1] has as its target Human immunodeficiency virus type 1 protease (Human immunodeficiency virus 1) (UniProt Q72874). Kind of experiment: Tested for inhibition of HIV-1 protease; NI = No Inhibition.
Experiment [2] addresses Plasmepsin II (Plasmodium falciparum) (UniProt P46925). Nature of the experiment: Inhibition of plasmepsin-2 from Plasmodium falciparum; NI = No Inhibition.
In experiment [3] the target is Cathepsin D (Homo sapiens) (UniProt P07339). Nature of the experiment: Tested for inhibition of human cathepsin D by the compound; NI = No Inhibition.
Another experiment addresses Pepsin A (Sus scrofa) (UniProt P00791). Kind of experiment: Tested for inhibition of porcine pepsin by the compound; NI = No Inhibition.
The next experiment concerns the target T4, Papain (Carica papaya) (UniProt P00784).
T4 sequence (whole entry): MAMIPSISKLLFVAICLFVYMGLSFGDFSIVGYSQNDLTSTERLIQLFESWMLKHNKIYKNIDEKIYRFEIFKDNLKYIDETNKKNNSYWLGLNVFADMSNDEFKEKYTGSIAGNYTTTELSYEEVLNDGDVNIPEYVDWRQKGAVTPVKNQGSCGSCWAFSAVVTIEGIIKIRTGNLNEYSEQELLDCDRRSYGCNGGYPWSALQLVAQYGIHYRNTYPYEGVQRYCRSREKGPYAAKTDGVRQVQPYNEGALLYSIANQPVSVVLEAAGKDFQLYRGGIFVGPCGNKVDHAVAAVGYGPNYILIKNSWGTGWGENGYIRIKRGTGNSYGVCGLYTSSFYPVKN
Nature of the experiment: Tested for inhibition of papain by the compound.

The nature of experiment [4]: Tested for inhibition of chymotrypsinogen by the compound; NI = No Inhibition.
A further experiment relates to Cathepsin B. Kind of experiment: Tested for inhibition of cathepsin B by the compound.
The target in experiment [5] is Cathepsin B (Homo sapiens) (UniProt P07858). Kind of experiment: Tested for inhibition of cathepsin B by the compound.

Cathepsin D (Homo sapiens), sequence (P07339 65-162 limits assumed): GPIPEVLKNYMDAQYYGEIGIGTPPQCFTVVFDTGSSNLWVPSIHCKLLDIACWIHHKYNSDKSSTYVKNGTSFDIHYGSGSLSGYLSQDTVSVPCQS
Cathepsin D (Homo sapiens), sequence (P07339 169-412 limits assumed): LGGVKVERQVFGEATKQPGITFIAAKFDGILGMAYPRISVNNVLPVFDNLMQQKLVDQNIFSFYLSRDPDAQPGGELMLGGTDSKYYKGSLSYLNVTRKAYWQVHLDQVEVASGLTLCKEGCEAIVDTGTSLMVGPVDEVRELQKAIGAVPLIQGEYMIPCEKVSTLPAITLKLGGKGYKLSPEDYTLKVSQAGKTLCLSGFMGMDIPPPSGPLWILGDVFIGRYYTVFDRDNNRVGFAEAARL
Caspase-8 (Homo sapiens), sequence (Q14790 217-374 limits assumed): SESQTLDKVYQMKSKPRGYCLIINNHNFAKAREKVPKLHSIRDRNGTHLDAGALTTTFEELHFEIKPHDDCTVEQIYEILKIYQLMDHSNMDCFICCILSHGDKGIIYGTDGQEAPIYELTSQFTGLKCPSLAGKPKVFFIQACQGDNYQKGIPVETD
Caspase-8 (Homo sapiens), sequence (Q14790 385-479 limits assumed): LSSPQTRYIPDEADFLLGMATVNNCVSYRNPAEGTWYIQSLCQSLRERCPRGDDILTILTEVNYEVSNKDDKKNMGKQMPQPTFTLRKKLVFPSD
Plasmepsin II (Plasmodium falciparum), sequence (P46925 125-453 limits assumed): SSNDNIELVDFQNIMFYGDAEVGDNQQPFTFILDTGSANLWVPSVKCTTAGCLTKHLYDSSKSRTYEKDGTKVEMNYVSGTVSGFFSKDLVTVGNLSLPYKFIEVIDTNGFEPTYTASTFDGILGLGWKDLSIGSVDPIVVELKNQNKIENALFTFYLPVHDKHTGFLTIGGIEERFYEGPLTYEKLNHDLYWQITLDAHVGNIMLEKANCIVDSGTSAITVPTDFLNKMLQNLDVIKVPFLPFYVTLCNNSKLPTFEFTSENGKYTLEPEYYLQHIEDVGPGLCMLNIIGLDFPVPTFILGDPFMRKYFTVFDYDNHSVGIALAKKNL
Pepsin A (Sus scrofa), sequence (P00791 60-385 limits assumed): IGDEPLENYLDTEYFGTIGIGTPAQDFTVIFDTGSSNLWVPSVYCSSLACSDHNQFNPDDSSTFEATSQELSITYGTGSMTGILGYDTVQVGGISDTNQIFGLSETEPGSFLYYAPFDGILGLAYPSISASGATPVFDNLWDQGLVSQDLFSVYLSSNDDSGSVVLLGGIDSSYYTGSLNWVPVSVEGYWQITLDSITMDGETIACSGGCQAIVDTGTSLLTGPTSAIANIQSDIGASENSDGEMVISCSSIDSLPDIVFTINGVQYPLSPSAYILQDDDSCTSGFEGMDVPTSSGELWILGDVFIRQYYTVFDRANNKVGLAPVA

Consider `CCOC(=O)[C@H]1O[C@@H]1C(=O)N(CC(=O)O)NC(=O)[C@H](C)NC(=O)[C@@H](NC(=O)CCc1ccccc1)C(C)C`, for which the k2 came to 75 M⁻¹ s⁻¹ at Caspase-6 (Homo sapiens), 1570 M⁻¹ s⁻¹ on Caspase-8 (Homo sapiens), 32200 M⁻¹ s⁻¹ on Caspase-1 (Homo sapiens) and 1040 M⁻¹ s⁻¹ on Caspase-3 (Homo sapiens). In addition, the “k obs / 1” value (in experiment [1]; in experiment [2]; in experiment [3]; at Pepsin A (Sus scrofa)) was “inactive” throughout.
As to `CC(C)[C@H](NC(=O)CCc1ccccc1)C(=O)N[C@@H](C)C(=O)NN(CC(=O)O)C(=O)[C@H]1O[C@@H]1C(=O)OCc1ccccc1` (stereo in doubt), the k2 at Caspase-1 (Homo sapiens) turned out to be 18100 M⁻¹ s⁻¹; at Caspase-3 (Homo sapiens) it was 680 M⁻¹ s⁻¹. Besides, the k obs / 1 on Papain (Carica papaya) was less than 10 M⁻¹ s⁻¹; in experiment [4], 21 M⁻¹ s⁻¹; in the experiment with Cathepsin B it was “No inhibition”; in [5] it was less than 10 M⁻¹ s⁻¹.
